Source: ChEMBL document CHEMBL3102786, “Anilides and quinolones with nitrogen-bearing substituents from benzothiophene and thienothiophene series: synthesis, photochemical synthesis, cytostatic evaluation, 3D-derived QSAR analysis and DNA-binding properties” (Eur J Med Chem, 2014)
Calls of active or inactive are those of the source. The calls are words filed in the database; no cut-off is given here.

How the values were obtained:
[1] = molecular target: DNA topoisomerase 2-alpha (Homo sapiens) (UniProt P11388); test: Inhibition of DNA topoisomerase 2 (unknown origin)-mediated DNA cleavage assessed as linear band at 50 uM by agarose gel electrophoresis
Summary of the method: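 Topoisomerase II DNA cleavage assay was run per an earlier method, with etoposide as the Topo II poison positive control. Compounds came from 10 mM DMSO stocks freshly diluted in aqueous buffer.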

[2] = molecular target: T1, DNA topoisomerase 1 (Homo sapiens) (UniProt P11387); test: Inhibition of human topoisomerase 1-mediated DNA cleavage assessed as accumulation of nicked DNA at 1 to 50 uM by agarose gel electrophoresis
T1 sequence (whole entry): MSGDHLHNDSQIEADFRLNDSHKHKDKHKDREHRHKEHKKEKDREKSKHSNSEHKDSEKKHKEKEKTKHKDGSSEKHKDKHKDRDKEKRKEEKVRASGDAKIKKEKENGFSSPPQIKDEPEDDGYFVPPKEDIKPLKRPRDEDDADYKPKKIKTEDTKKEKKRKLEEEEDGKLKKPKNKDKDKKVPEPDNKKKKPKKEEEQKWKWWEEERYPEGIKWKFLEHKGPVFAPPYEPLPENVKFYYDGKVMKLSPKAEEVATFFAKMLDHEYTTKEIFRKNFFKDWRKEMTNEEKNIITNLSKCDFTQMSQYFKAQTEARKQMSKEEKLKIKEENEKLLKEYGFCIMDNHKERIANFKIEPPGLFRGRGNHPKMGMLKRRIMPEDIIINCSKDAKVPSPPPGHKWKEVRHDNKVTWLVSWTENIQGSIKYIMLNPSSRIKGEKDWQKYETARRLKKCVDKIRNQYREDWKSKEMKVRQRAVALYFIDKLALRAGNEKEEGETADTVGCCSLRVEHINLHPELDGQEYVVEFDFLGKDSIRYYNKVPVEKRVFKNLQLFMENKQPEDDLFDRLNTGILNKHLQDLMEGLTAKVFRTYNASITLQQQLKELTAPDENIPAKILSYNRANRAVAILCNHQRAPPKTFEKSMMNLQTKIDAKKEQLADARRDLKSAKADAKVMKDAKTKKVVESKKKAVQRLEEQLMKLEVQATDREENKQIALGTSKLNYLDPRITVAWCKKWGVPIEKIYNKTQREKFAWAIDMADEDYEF
Summary of the method: (§1)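 Supercoiled pUC19 plasmid was incubated with or without compound across the stated µM range, then relaxed with human topoisomerase I. Reactions were stopped with SDS and proteinase K. Samples were run on a 1% agarose gel in TBE for 2 h at 120 V and post-stained with ethidium bromide. Supercoiled, relaxed and nicked bands were scored under UV.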

Nucleic Acid [3] = test: Binding affinity to Escherichia coli supercoiled pUC19 DNA assessed as intercalation at 1 to 50 uM by agarose gel electrophoresis in presence of human DNA topoisomerase 1; type: nucleic-acid assay; summary of the method: as §1
DNA [4] = test: Binding affinity to calf thymus DNA assessed as change in melting temperature at 1 drug/DNA ratio by spectrophotometry; type: nucleic-acid assay; settings: Bos taurus
Summary of the method: (§2)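 CT-DNA (20 µM) was dialyzed and incubated alone or with compound at drug/base-pair ratio R 0.25–1 in BPE buffer (6 mM Na2HPO4, 2 mM NaH2PO4, 1 mM EDTA, pH 7.1). A260 was read every min from 20–100 °C at 1 °C/min against a compound-matched reference. Tm was taken from the first-derivative midpoint, and ΔTm = Tm(drug+DNA) − Tm(DNA alone).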

DNA [5] = test: Binding affinity to calf thymus DNA assessed as change in melting temperature at 0.5 drug/DNA ratio by spectrophotometry; type: nucleic-acid assay; settings: Bos taurus; summary of the method: as §2
[6] = Cytotoxicity against human H460 cells after 72 hrs by MTT assay; type: functional, cell-based, NCI-H460
Summary of the method: (§3)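 HCT 116 and H 460 were seeded at 3×10^4 cells/mL and MCF-7 at 5×10^4 cells/mL in DMEM with 10% FBS, 2 mM glutamine and antibiotics, at 37 °C in 5% CO2. Compounds were added after 24 h (DMSO <1%). After 72 h, MTT absorbance was read at 570 nm. Runs were technical quadruplicates with ≥2 biological replicates, and IC50 was obtained by linear interpolation around 50% growth.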

DNA [7] = test: Binding affinity to calf thymus DNA assessed as change in melting temperature at 0.25 drug/DNA ratio by spectrophotometry; type: nucleic-acid assay; settings: Bos taurus; summary of the method: as §2
MCF7 = test: Cytotoxicity against human MCF7 cells after 72 hrs by MTT assay; type: functional, cell-based; summary of the method: as §3
HCT-116 = test: Cytotoxicity against human HCT116 cells after 72 hrs by MTT assay; type: functional, cell-based; summary of the method: as §3
Nucleic Acid [8] = test: Binding affinity to Escherichia coli supercoiled pUC19 DNA assessed as intercalation at 0.2 to 5 uM by agarose gel electrophoresis in presence of human DNA topoisomerase 1; type: nucleic-acid assay; summary of the method: as §1
[9] = Binding affinity to DNA (unknown origin) assessed as inhibition of DNase1-mediated cleavage at 2 to 5 uM by DNase1 footprinting assay
Summary of the method: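 DNase I footprinting run essentially per an earlier protocol. Gels were exposed to a storage screen at room temperature and then scanned. Compounds were made as 10 mM DMSO stocks and freshly diluted into aqueous buffer.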

DNA [10] = test: Binding affinity to calf thymus DNA assessed as hypochromic effect at 20 uM by UV-Visible spectroscopy relative to control; type: nucleic-acid assay; settings: Bos taurus
Summary of the method: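 Compound (20 µM) in BPE buffer pH 7.1 was titrated with CT-DNA, 10–100 µM in 10 µM steps and then to 200 µM in 20 µM steps (base pairs). Spectra were recorded from 230–530 nm in a 10 mm quartz cuvette, referenced against a cuvette holding the same DNA concentration.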

Nucleic Acid [11] = test: Binding affinity to Escherichia coli supercoiled pUC19 DNA assessed as intercalation at 20 to 50 uM by agarose gel electrophoresis in presence of human DNA topoisomerase 1; type: nucleic-acid assay; summary of the method: as §1
DNA [12] = test: Binding affinity to calf thymus DNA at 50 uM by circular dichroism spectra analysis; type: nucleic-acid assay; settings: Bos taurus
Summary of the method: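 Drug (50 µM) was incubated in BPE buffer with or without CT-DNA at 0.1–100 µM. CD spectra were recorded from 480 to 230 nm in a 10 mm quartz cell at 20 °C under Peltier control.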

[13] = molecular target: DNA topoisomerase 2-alpha (Homo sapiens) (UniProt P11388); settings: 20 to 50 uM

Chain of DNA topoisomerase 2-alpha (Homo sapiens) (P11388 whole entry): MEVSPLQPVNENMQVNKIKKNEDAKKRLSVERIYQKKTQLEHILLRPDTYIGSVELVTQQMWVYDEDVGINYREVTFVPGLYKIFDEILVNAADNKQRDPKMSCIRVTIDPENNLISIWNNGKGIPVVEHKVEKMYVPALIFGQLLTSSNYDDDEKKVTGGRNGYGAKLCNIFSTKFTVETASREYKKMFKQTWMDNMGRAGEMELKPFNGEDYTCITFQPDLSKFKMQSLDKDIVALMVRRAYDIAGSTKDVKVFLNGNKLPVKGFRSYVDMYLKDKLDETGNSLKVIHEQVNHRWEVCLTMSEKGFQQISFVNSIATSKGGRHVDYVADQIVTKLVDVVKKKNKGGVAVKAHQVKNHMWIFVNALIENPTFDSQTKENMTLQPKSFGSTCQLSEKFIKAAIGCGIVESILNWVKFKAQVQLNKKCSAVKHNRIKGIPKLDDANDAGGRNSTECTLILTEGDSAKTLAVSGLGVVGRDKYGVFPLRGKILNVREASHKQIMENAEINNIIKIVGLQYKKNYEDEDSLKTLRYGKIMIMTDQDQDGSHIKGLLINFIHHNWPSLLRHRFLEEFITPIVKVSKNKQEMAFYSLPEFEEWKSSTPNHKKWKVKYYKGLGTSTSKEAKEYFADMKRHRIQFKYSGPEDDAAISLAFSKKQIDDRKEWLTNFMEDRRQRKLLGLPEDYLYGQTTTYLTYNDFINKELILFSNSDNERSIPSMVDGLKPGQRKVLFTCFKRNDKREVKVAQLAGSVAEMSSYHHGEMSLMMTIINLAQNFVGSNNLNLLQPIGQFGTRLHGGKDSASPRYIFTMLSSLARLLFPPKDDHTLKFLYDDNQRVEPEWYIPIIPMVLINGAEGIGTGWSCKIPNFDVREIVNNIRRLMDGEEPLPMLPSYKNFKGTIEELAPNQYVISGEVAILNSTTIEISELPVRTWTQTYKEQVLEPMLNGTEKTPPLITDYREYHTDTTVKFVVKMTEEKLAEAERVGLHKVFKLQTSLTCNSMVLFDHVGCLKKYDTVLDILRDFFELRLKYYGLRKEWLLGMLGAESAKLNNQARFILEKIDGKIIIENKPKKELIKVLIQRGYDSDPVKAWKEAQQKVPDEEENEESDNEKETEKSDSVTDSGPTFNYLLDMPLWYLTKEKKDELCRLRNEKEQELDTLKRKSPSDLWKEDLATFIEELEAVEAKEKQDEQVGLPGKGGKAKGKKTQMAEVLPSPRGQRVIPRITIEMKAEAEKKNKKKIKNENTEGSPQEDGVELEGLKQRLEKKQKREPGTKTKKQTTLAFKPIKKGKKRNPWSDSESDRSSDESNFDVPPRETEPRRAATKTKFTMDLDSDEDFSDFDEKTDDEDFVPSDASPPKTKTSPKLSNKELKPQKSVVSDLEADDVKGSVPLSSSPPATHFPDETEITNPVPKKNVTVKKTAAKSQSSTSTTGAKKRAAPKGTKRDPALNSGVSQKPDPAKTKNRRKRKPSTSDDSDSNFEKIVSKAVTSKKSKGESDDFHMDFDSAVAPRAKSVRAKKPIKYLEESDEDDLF

Row | Topo II DNA cleavage inhibition (active/not active) [1] | inhibition [2] | Activity (DNA [4]) | Activity (DNA [5]) | Activity (DNA [7]) | Structure (SMILES) | IC50 ([6]; Homo sapiens, NCI-H460, 72 h) [µM] | IC50 (MCF7; Homo sapiens, MCF7, 72 h) [µM] | IC50 (HCT-116; Homo sapiens, HCT-116, 72 h) [µM] | further results
1 | inactive | inactive | inactive | inactive | inactive | CN(C)c1ccc2[nH]c(=O)c3sc4ccccc4c3c2c1 | 37 | 7 | 7 | Activity (Nucleic Acid [3]): inactive
2 | inactive | inactive |  |  |  | CC(=O)Nc1ccc2c(c1)c1c(sc3ccccc31)c(=O)n2CCCN(C)C | 0.3 | 0.6 | 0.2 | Activity (Nucleic Acid [8]): Active; Activity [9]: Active; Activity (DNA [10]): 24%; ΔTm (DNA [4]): 19 °C; ΔTm (DNA [5]): 12.7 °C; ΔTm (DNA [7]): 10 °C
3 | inactive | inactive | inactive | inactive | inactive | CC(=O)Nc1ccc2[nH]c(=O)c3sc4ccccc4c3c2c1 | > 100 | 76 | 30 | Activity (Nucleic Acid [11]): Active
4 | inactive | inactive | inactive | inactive | inactive | Nc1ccc2[nH]c(=O)c3sc4ccccc4c3c2c1 [listing 3 of 3 here] |  |  |  | Activity (Nucleic Acid [11]): Active; Activity (DNA [10]): 58%; ΔTm (DNA [5]): 2 °C
5 | inactive | inactive |  |  |  | O=c1[nH]c2ccc([N+](=O)[O-])cc2c2c1sc1ccccc12 | 18 | 49 | 22 | Activity (Nucleic Acid [3]): inactive
6 | Active | inactive |  |  |  | C[N+](C)(C)c1ccc(NC(=O)c2sc3ccccc3c2Cl)cc1 | 20 | 17 | 17 | Activity (Nucleic Acid [11]): Active; Activity (DNA [10]): 23%; ΔTm (DNA [4]): 3 °C; ΔTm (DNA [5]): 1 °C
7 | inactive |  | inactive | inactive | inactive | CN(C)c1ccc(NC(=O)c2sc3ccccc3c2Cl)cc1 | > 100 | > 100 | > 100 | 
8 | inactive | inactive |  |  |  | C[N+](C)(C)c1ccc2[nH]c(=O)c3sc4ccccc4c3c2c1 | > 100 | 50 | > 100 | Activity (Nucleic Acid [8]): Active; Activity [9]: Active; Activity (DNA [12]): inactive; Activity (DNA [10]): 49%; ΔTm (DNA [4]): 16.9 °C; ΔTm (DNA [5]): 12.8 °C; ΔTm (DNA [7]): 10 °C
9 | inactive | inactive | inactive | inactive | inactive | Nc1ccc(NC(=O)c2sc3ccccc3c2Cl)cc1 [listing 2 of 3 here] |  |  |  | Activity (Nucleic Acid [3]): inactive
10 | inactive |  | inactive | inactive | inactive | CC(=O)Nc1ccc(NC(=O)c2sc3ccccc3c2Cl)cc1 | > 100 | > 100 | > 100 | 
11 | inactive |  | inactive | inactive | inactive | O=C(Nc1ccc([N+](=O)[O-])cc1)c1sc2ccccc2c1Cl | 55 | > 100 | ≥ 100 | 

More lines, now with the values behind:

Row | Structure (SMILES) | Topo II DNA cleavage inhibition (active/not active) [1] | inhibition [2] | Activity (DNA [4]) | Activity (DNA [5]) | Activity (DNA [7]) | IC50 ([6]; Homo sapiens, NCI-H460, 72 h) [µM] | IC50 (MCF7; Homo sapiens, MCF7, 72 h) [µM] | IC50 (HCT-116; Homo sapiens, HCT-116, 72 h) [µM] | further results
12 | CN(C)c1ccc(NC(=O)c2sc3sccc3c2Cl)cc1 |  |  |  |  |  | > 100 | > 100 | > 100 | 
13 | O=C(Nc1ccc([N+](=O)[O-])cc1)c1sc2sccc2c1Cl |  |  |  |  |  | > 100 | ≥ 100 | > 100 | 
14 | Nc1ccc(NC(=O)c2sc3ccccc3c2Cl)cc1 [listing 1 of 3 here] |  |  |  |  |  | > 100 |  | ≥ 100 | IC50 (MCF7; mcf7): 24 µM
15 | Nc1ccc2[nH]c(=O)c3sc4ccccc4c3c2c1 [listing 1 of 3 here] |  |  |  |  |  |  |  |  | IC50 ([6]; nci-h460): 9 µM; IC50 (HCT-116; hct-116): 4 µM
16 | Nc1ccc2[nH]c(=O)c3sc4ccccc4c3c2c1 [listing 2 of 3 here] |  |  |  |  |  | 6 | 2 | 3 | 
17 | CN(C)c1ccc2c(c1)c1c(sc3ccccc31)c(=O)n2C | inactive | inactive |  |  |  | 13 | 16 | 5 | Activity (Nucleic Acid [11]): Active; Activity (DNA [10]): 46%; ΔTm (DNA [4]): 3 °C; ΔTm (DNA [5]): 0 °C
18 | Cn1c(=O)c2sc3ccccc3c2c2cc([N+](C)(C)C)ccc21 | inactive | inactive |  |  |  | 18 | 10 | 5 | Activity (Nucleic Acid [8]): Active; Activity [9]: Active; Activity (DNA [12]): inactive; Activity (DNA [10]): 48%; ΔTm (DNA [4]): 5.9 °C; ΔTm (DNA [5]): 2.9 °C
19 | CC(=O)N(C)c1ccc2c(c1)c1c(sc3ccccc31)c(=O)n2C |  |  |  |  |  | 40 | ≥ 100 | 14 | 
20 | COc1cc([C@@H]2c3cc4c(cc3[C@@H](O[C@@H]3O[C@@H]5CO[C@@H](C)O[C@H]5[C@H](O)[C@H]3O)[C@H]3COC(=O)[C@H]23)OCO4)cc(OC)c1O |  |  |  |  |  |  |  |  | inhibition [13]: Active
21 | Nc1ccc(NC(=O)c2sc3ccccc3c2Cl)cc1 [listing 3 of 3 here] |  |  |  |  |  |  |  |  | IC50 (MCF7; mcf7): ≥ 100 µM
22 | CC(=O)Nc1ccc(NC(=O)c2sc3sccc3c2Cl)cc1 |  |  |  |  |  | > 100 | > 100 | ≥ 100 | 
